Results as given in ChEMBL document CHEMBL2086292, “Chalcogenopyrylium compounds as modulators of the ATP-binding cassette transporters P-glycoprotein (P-gp/ABCB1) and multidrug resistance protein 1 (MRP1/ABCC1)” (J Med Chem, 2012).
Values joined by “and” are separate entries in the source; they are usually repeats but may differ in a detail not shown here. Equal entries are not always repeated.

Legend:
[1] = molecular target: P-gp (ABCB1) (Homo sapiens, UniProt P08183); experiment: Induction of ATPase activity of human His10-tagged P-gp expressed in BHK cells assessed as inorganic phosphate release after 30 mins relative to control; type: cell-based; settings: human His10-tagged P-gp expressed in BHK cells, read-out: FC
Sequence of P-gp (ABCB1) (P08183 whole entry): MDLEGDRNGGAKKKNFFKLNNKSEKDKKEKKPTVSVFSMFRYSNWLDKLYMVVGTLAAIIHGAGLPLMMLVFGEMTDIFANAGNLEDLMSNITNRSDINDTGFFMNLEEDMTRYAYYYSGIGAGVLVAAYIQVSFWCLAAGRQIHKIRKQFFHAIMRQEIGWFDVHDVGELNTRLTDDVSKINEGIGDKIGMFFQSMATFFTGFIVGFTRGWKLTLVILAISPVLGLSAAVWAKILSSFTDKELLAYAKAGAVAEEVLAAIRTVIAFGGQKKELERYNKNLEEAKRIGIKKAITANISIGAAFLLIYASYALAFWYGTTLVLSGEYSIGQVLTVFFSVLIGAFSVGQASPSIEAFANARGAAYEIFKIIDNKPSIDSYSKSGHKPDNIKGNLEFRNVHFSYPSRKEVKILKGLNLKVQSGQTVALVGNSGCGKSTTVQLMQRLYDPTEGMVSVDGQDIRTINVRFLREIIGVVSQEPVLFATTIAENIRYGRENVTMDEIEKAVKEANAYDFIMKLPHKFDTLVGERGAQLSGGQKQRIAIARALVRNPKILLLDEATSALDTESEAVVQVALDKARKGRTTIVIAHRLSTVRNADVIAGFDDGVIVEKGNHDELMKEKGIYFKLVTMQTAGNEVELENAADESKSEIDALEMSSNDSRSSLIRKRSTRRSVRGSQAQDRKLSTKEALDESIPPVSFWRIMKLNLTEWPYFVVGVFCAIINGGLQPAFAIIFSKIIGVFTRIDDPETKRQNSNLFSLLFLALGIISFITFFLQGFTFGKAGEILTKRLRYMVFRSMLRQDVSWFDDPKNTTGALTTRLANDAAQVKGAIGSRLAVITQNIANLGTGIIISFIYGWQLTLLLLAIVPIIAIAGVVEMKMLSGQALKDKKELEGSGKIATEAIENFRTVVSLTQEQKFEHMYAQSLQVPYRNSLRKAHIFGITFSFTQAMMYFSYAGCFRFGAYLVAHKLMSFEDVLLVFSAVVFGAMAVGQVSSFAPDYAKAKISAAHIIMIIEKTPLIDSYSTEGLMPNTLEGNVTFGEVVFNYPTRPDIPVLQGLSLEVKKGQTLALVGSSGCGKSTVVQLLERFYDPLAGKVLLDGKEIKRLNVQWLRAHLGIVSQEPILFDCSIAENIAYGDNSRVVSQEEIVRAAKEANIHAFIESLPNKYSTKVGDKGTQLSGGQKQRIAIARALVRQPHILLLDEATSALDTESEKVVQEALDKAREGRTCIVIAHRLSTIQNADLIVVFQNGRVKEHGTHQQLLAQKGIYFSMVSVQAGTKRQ
Procedure, shortened: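 Human P-gp with C-terminal His10 tag, stably expressed in BHK cells, purified by Ni-chelate chromatography and mixed 1:1 with 10 mg/mL sheep brain phosphatidylethanolamine in TBS (10 mM Tris/HCl pH 7.4, 150 mM NaCl), then sonicated. Compound titrated, 30 min at 37 °C. Inorganic phosphate released from ATP measured. Vmax expressed as fold over basal activity; KM is the concentration giving half-maximal stimulation.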

[2] = molecular target: T1, MRP1 (Multidrug resistance-associated protein 1) (Homo sapiens, UniProt P33527); experiment: Inhibition of human MRP1 mediated uptake of [3H]E2-17betaG in HEK cell membrane vesicles at 30 uM by liquid scintillation counting relative to control; type: cell membranes, HEK293; settings: HEK cell membrane vesicles with human MRP1, probe [3H]E2-17betaG
T1 sequence (P33527 whole entry): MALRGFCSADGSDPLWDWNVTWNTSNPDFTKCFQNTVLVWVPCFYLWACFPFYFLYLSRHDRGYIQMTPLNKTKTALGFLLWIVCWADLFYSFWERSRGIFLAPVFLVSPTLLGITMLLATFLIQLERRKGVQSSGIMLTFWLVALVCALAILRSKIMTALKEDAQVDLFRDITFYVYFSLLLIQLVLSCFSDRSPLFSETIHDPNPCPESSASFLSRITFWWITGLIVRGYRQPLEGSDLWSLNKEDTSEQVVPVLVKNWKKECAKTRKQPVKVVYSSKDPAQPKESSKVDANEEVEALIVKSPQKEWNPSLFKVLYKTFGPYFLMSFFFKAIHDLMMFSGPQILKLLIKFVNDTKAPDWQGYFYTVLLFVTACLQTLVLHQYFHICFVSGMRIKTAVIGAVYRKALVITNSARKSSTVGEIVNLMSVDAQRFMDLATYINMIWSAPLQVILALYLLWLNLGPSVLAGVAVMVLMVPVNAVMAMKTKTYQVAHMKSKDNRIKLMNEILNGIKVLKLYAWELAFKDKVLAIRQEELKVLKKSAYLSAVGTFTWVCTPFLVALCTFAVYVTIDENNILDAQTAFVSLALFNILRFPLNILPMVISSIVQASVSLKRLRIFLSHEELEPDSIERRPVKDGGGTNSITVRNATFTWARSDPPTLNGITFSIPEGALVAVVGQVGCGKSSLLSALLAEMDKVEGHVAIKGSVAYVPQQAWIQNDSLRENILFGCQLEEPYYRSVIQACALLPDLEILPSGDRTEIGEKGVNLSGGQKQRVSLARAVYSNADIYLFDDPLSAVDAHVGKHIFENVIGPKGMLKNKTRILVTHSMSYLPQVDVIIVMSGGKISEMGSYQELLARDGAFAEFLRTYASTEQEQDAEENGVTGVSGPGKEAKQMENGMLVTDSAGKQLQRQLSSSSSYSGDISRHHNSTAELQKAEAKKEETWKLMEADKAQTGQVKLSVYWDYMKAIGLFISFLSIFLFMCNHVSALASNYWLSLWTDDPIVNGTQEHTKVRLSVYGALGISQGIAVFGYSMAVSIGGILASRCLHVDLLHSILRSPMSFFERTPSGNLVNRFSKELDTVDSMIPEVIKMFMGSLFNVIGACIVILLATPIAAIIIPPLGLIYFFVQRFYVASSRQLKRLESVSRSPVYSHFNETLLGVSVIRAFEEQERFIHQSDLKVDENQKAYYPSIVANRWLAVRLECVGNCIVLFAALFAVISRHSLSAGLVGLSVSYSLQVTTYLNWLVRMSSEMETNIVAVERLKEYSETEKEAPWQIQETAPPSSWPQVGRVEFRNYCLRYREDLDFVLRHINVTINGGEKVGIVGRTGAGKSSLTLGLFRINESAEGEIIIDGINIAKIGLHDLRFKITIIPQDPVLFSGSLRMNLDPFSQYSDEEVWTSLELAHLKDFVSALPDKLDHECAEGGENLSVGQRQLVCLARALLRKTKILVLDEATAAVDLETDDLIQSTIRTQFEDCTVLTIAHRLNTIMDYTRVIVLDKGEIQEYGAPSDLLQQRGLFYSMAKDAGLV
Procedure, shortened: (§1)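 Inside-out membrane vesicles from HEK cells stably transfected with human MRP1. Vesicle protein (2 μg) incubated in Tris-sucrose buffer pH 7.4 with 400 nM [3H]E2-17βG, 4 mM ATP or AMP and 10 mM MgCl2, 3 min at 37 °C, in duplicate; DMSO ≤1% final. Stopped by ice-cold dilution and rapid filtration, then scintillation counted. ATP-dependent uptake taken as ATP minus AMP values; inhibition reported as percent.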

[3] = molecular target: T1, MRP1 (Multidrug resistance-associated protein 1); experiment: Inhibition of human MRP1-mediated uptake of [3H]E2-17betaG in HEK cell membrane vesicles at 1 uM by liquid scintillation counting relative to control; type: cell membranes, HEK293; settings: HEK cell membrane vesicles with human MRP1, probe [3H]E2-17betaG; procedure, shortened: as §1
[4] = molecular target: T1, MRP1 (Multidrug resistance-associated protein 1); experiment: Inhibition of human MRP1 mediated uptake of [3H]E2-17betaG in HEK cell membrane vesicles at 5 uM by liquid scintillation counting relative to control; type: cell membranes, HEK293; settings: HEK cell membrane vesicles with human MRP1, probe [3H]E2-17betaG
Procedure, shortened: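 Inside-out vesicles from stably transfected HEK-MRP1 cells (2 μg protein) in Tris-sucrose buffer pH 7.4 with [³H]E₂17βG 400 nM, ATP or AMP 4 mM, MgCl₂ 10 mM, 3 min at 37 °C, compound at 5 μM; DMSO ≤1%; stopped by ice-cold dilution, rapid filtration, scintillation counting; ATP-dependent uptake = ATP minus AMP; duplicate wells.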

[5] = molecular target: ATP-dependent translocase ABCB1 (Homo sapiens, UniProt P08183); experiment: Inhibition of VER-stimulated human His10-tagged P-gp ATPase activity expressed in BHK cells after 15 mins; type: cell-based
Sequence of ATP-dependent translocase ABCB1 (P08183 whole entry): as the sequence (P08183 whole entry) above

[6] = Normalized ratio of the compound assessed as ratio of PBA/AB in absence of LSN 335984 to ratio of PBA/AB in presence of LSN 335984 in MDCK2-MDR1 cells at 5 uM after 1 hr; type: ADME, cell-based, Canis lupus familiaris; settings: dog, mdck-mdr1, 1 h
Procedure, shortened: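 MDCKII-MDR1 cells seeded at 50000 cells/cm² on Transwell filters, used on day 6. Preincubated 30 min with 4.3 mg/mL BSA in DPBSH, with or without 5 μM LSN 335984. Compound (5 μM) added to the apical or basolateral donor chamber and incubated 1 h at 37 °C with nutation. Donor and receiver samples quantified by LC-MS/MS. AB and BA permeabilities calculated. Normalized ratio is the BA/AB ratio without inhibitor divided by the ratio with inhibitor.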

[7] = Inhibition of P-gp expressed in MDCK2-MDR1 cells by calcein AM accumulation assay; type: cell-based; settings: MDCK-II
Procedure, shortened: (§2)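 MDCKII cells transfected with wild-type human MDR1, seeded at 40000 cells/well and used on day 4. Washed in DPBS with 10 mM HEPES pH 7.4, then compound in the same buffer 30 min at 37 °C. Replaced with compound plus 0.5 μg/mL calcein AM for a further 20 min. IC50 from 1:1 serial dilutions by variable-slope sigmoidal fit.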

[8] = test system: MDCK-II; experiment: Inhibition of P-gp expressed in MDCK2-MDR1 cells at 25 uM by calcein AM accumulation assay relative to LSN 335984; type: cell-based
Procedure, shortened: as §2, with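 “min. Fluorescence read at Ex 485/Em 530 nm. Signal expressed relative to 5 μM LSN 335984, taken as complete inhibition; vehicle 0.25% DMSO.” for “min.”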

[9] = Inhibition of P-gp mediated [3H]VIN efflux in MDCK2-MDR1 cells by scintillation counter; type: cell-based; settings: MDCK-II
Procedure, shortened: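 MDCKII-MDR1 monolayers on Transwell filters, used on day 6. Rinsed in DPBSH, then preincubated 30 min at 37 °C with compound ([…]) in BSA/DPBSH. [3H]vinblastine (0.25 μCi/mL) plus compound added basolaterally and fresh compound solution added apically. Apical buffer replaced every 10 min; apical radioactivity counted by scintillation. IC50 fitted.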

[10] = Octanol-water partition coefficient, log P of the compound in PBS at pH 7.4 after 1 hr by shake flask method; type: physicochemical
Procedure, shortened: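 Shake-flask method: saturated n-octanol solution shaken with an equal volume of PBS pH 7.4 for 3–5 min, then left to settle 1 h at 23 °C. Concentration in each layer measured spectrophotometrically.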

[11] = test system: P-glycoprotein (MDR1); experiment: P-glycoprotein-mediated transport in MDCK2-MDR1 cells assessed as permeability across apical to basolateral side at 5 uM after 1 hr; settings: dog, MDCK-MDR1
[12] = test system: P-glycoprotein (MDR1); experiment: P-glycoprotein-mediated transport in MDCK2-MDR1 cells assessed as permeability across basolateral to apical side at 5 uM after 1 hr; settings: dog, MDCK-MDR1
[13] = test system: MDCK-II; experiment: Inhibition of P-gp expressed in MDCK2-MDR1 cells at 5 uM by calcein AM accumulation assay relative to LSN 335984; type: cell-based
Procedure, shortened: as §2, with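 “min. Fluorescence read at Ex 485/Em 530 nm. Signal expressed relative to 5 μM LSN 335984, taken as complete inhibition; vehicle 0.25% DMSO.” for “min.”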

[14] = molecular target: T1, MRP1 (Multidrug resistance-associated protein 1); experiment: Inhibition of human MRP1-mediated uptake of [3H]E2-17betaG in HEK cell membrane vesicles at 10 uM by liquid scintillation counter; type: cell membranes, HEK293; settings: HEK cell membrane vesicles with human MRP1, probe [3H]E2-17betaG; procedure, shortened: as §1

fold induction at 0.5 h [1] | inhibition at 30 µM [2] | Compound | inhibition at 1 µM [3] | other results
13 | 96% | CN(C)c1ccc(-c2cc(-c3ccc(C(=O)O)s3)cc(C(C)(C)C)[s+]2)cc1 | – | –
5.2 | 93% | CN(C)c1ccc(-c2cc(-c3ccc(C(=S)N4CCCCC4)s3)cc(C(C)(C)C)[s+]2)cc1.[Cl-] | 36% | Ratio [6]: 705; IC50 [7]: 38 µM; inhibition [8]: 74%; IC50 [9]: 11.5 µM; logD at 1 h [10]: 2.1; Papp A-B at 1 h, 5 µM [11]: 0.03 ×10⁻⁶ cm/s; Papp B-A at 1 h, 5 µM [12]: 32 ×10⁻⁶ cm/s; inhibition [13]: 31%; inhibition at 10 µM [14]: 93%
3.5 | – | CC(C)(C)c1cc(-c2ccc(C(=O)O)s2)cc(C(C)(C)C)[s+]1 | 8% | inhibition [8]: 0%; inhibition [13]: 0%
3.7 | – | CC(C)(C)c1cc(-c2ccc(C(=S)N3CCCCC3)s2)cc(C(C)(C)C)[s+]1.[Cl-] | 0% | Ratio [6]: 15; logD at 1 h [10]: 0.7; Papp A-B at 1 h, 5 µM [11]: 0.18 ×10⁻⁶ cm/s; Papp B-A at 1 h, 5 µM [12]: 30 ×10⁻⁶ cm/s; inhibition at 10 µM [14]: 32%
2.9 | 33% | CC(C)(C)c1cc(-c2ccccc2)cc(C(C)(C)C)[s+]1 | – | inhibition [8]: 1%; inhibition [13]: 0%
7.9 | 34% | CCN(CC)C(=O)c1ccccc1-c1cc(C(C)(C)C)[s+]c(C(C)(C)C)c1 | – | inhibition [8]: 0%; inhibition [13]: 0%
7.2 | 94% | CN(C)c1ccc(-c2cc(-c3ccc(N(C)C)cc3)[s+]c(C(C)(C)C)c2)cc1 | – | –
6.9 | 50% | CN(C)c1ccc(-c2cc(-c3ccccc3)cc(C(C)(C)C)[s+]2)cc1 | – | –

The remaining lines, values behind:

Compound | fold induction at 0.5 h [1] | inhibition at 30 µM [2] | inhibition at 1 µM [3] | other results
Nc1ccc(-c2cc(-c3ccc(N4CCOCC4)cc3)cc(-c3ccccc3)[te+]2)cc1 | 4.5 | 96% | – | –
CC(C)(C)c1cc(-c2ccccc2)cc(C(C)(C)C)[se+]1 | 1.4 | – | 0% | –
CCN(CC)C(=O)c1ccccc1-c1cc(C(C)(C)C)[te+]c(C(C)(C)C)c1 | 6.9 | 45% | – | –
CC(C)(C)c1cc(-c2ccc(C(=O)O)s2)cc(C(C)(C)C)[se+]1 | < 1.4 | – | – | inhibition at 5 µM [4]: 15%; IC50 [5]: 111 µM
CC(C)(C)c1cc(-c2ccc(C(=S)N3CCCCC3)s2)cc(C(C)(C)C)[s+]1 | – | – | – | inhibition [8]: 27% and < 7%; inhibition [13]: 3.6%
c1ccc(-c2cc(-c3ccc(N4CCOCC4)cc3)[te+]c(-c3ccc(N4CCOCC4)cc3)c2)cc1 | 4 | 89% | – | –
Cc1cc(-c2ccc(N(C)C)cc2)cc(-c2ccc(N(C)C)cc2)[se+]1 | 1.4 | – | 15% | –
Cc1cc(C(C)(C)C)[o+]c(C(C)(C)C)c1 | – | 0% | – | –
Nc1ccc(-c2cc(-c3ccc(N4CCOCC4)cc3)cc(-c3ccc(N)cc3)[te+]2)cc1 | – | – | 8% | –
